Experimental data reported in ChEMBL document CHEMBL3259699, “Digitoxin analogues with improved anticytomegalovirus activity” (ACS Med Chem Lett, 2014).
The source made the active and inactive calls. No cut-off for these calls is given here.

Assays:
[1] = Cytotoxicity against HFF assessed as inhibition of cell viability after 3 days by MTT assay; format: cell-based; conditions: human, HFF cells
Summary of the method: (§1)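 Uninfected HFFs exposed to a concentration range at 37 °C for 3 days. MTT (5 mg/mL stock in PBS) added for 3 h at 37 °C. Formazan dissolved in DMSO and absorbance read. Triplicates in three independent experiments, mean ± SD. CC50 from dose-response curves.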

[2] = Cytotoxicity against HFF assessed as inhibition of cell viability after 3 days by trypan blue exclusion assay; format: cell-based; conditions: human, HFF cells
[3] = Selectivity index, ratio of CC50 for HFF to EC50 for Human cytomegalovirus Towne infected in human foreskin fibroblasts
Summary of the method: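 SI calculated as CC50/EC50. CC50 from MTT assay in uninfected HFFs. EC50 from pp28-luciferase HCMV Towne inhibition in infected HFFs.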

Human betaherpesvirus 5 [4] = assay: Antiviral activity against Human cytomegalovirus Towne infected in HFF assessed as inhibition of viral replication by measuring pp28 expression at 72 hrs post-infection by luciferase assay; format: functional, organism-based; conditions: Human betaherpesvirus 5, Towne
Summary of the method: (§2)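 HFFs infected with pp28-luciferase reporter HCMV at MOI 1 pfu/cell and treated across a concentration range. Luciferase activity read in cell lysates at 72 hpi. Triplicates in three independent experiments, mean ± SD. EC50 taken from dose-response curves.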

[5] = Cytotoxicity against HFF assessed as inhibition of cell proliferation at 0.1 uM after 3 days by MTT assay; format: cell-based; conditions: human, HFF cells; summary of the method: as §1
HFF [6] = assay: Effect on lovastatin-induced cell cycle arrest in HFF infected with HCMV assessed as accumulation at G0/1 phase treated for 24 hrs after incubation with early G1 inhibitor lovastatin for 48 hrs by propidium iodide staining based flow cytometry; format: ADME; conditions: human
Summary of the method: (§3)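 HFFs pretreated 48 h with mimosine or lovastatin, washed and released, then HCMV-infected and treated 24 h (1 day) with compound. Trypsinized, permeabilized at −20 °C for 12 h, stained with propidium iodide and analysed by flow cytometry.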

HFF [7] = assay: Cell cycle arrest in HFF infected with HCMV assessed as accumulation at G0/1 phase after 24 hrs by propidium iodide staining based flow cytometry; format: ADME; conditions: human
Summary of the method: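 HFFs serum-starved for 48 h, released, infected with Towne HCMV and treated with compound for 24 h. Cells trypsinized, permeabilized at −20 °C for 12 h, stained with propidium iodide and analysed by flow cytometry. Controls: serum-containing medium and GCV.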

HFF [8] = assay: Effect on mimosine-induced cell cycle arrest in HFF infected with HCMV assessed as accumulation at G0/1 phase treated for 1 day after incubation with mid-G1 inhibitor mimosine for 48 hrs by propidium iodide staining based flow cytometry; format: ADME; conditions: human, 24 h; summary of the method: as §3
Human betaherpesvirus 5 [9] = assay: Antiviral activity against Human cytomegalovirus Towne infected in HFF assessed as plaque reduction at 50 nM measured 8 days post-infection; format: functional, organism-based
Summary of the method: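 Plaque reduction assay with HCMV Towne in HFFs, read at 8 days postinfection. Triplicate determinations in three independent experiments, mean ± SD.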

Human betaherpesvirus 5 [10] = assay: Antiviral activity against Human cytomegalovirus TB40 infected in HFF assessed as inhibition of viral replication at 50 nM after 3 days by GFP-based fluorescence analysis; format: functional, organism-based
Summary of the method: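 Human foreskin fibroblasts (HFFs) infected with HCMV-TB40 (GFP-expressing) at MOI 1 pfu/cell, then treated with compound for 3 days. Read-out: GFP fluorescence, with a bright-field image for comparison.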

Human betaherpesvirus 5 [11] = assay: Antiviral activity against Human cytomegalovirus Towne infected in HFF assessed as decrease in virus DNA yield at 50 nM measured 96 hrs post-infection by real-time PCR analysis; format: functional, organism-based
Summary of the method: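 HFFs infected with HCMV Towne at MOI 1 pfu/cell and treated for 4 days. Supernatants collected and viral DNA yield quantified by real-time PCR. Triplicate determinations in three independent experiments, reported as mean ± SD.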

Human betaherpesvirus 5 [12] = assay: Antiviral activity against Human cytomegalovirus Towne infected in HFF assessed as inhibition of viral replication by measuring pp28 expression at 50 nM at 72 hrs post-infection by luciferase assay; format: functional, organism-based; summary of the method: as §2

Structure (SMILES) | CC50 at 72 h [1] [nM] | CC50 at 72 h [2] [nM] | Ratio CC50/EC50 [3] | EC50 (Human betaherpesvirus 5 [4]) [nM] | inhibition at 72 h, 0.1 µM [5] [%] | Activity (HFF [6]) | Activity (HFF [7]) | Activity (HFF [8]) | inhibition (Human betaherpesvirus 5 [9]) | inhibition (Human betaherpesvirus 5 [10]) | inhibition (Human betaherpesvirus 5 [11]) | inhibition (Human betaherpesvirus 5 [12])
C[C@H]1O[C@H](O[C@H]2[C@H](O)[C@H](O)[C@@H](O[C@H]3CC[C@@]4(C)[C@H](CC[C@@H]5[C@@H]4CC[C@]4(C)[C@@H](C6=CC(=O)OC6)CC[C@]54O)C3)O[C@@H]2C)[C@@H](O)[C@@H](O)[C@@H]1O | 6700 | 10000 | 32 | 209 |  |  |  |  |  |  |  | 
C[C@@H]1O[C@@H](O[C@@H]2[C@@H](O)[C@@H](O)[C@H](O[C@@H]3[C@@H](O)[C@@H](O)[C@H](O[C@H]4CC[C@@]5(C)[C@H](CC[C@@H]6[C@@H]5CC[C@]5(C)[C@@H](C7=CC(=O)OC7)CC[C@]65O)C4)O[C@H]3C)O[C@H]2C)[C@H](O)[C@H](O)[C@H]1O | 7000 | 11000 | 30 | 232 |  |  |  |  |  |  |  | 
C[C@H]1O[C@H](O[C@H]2CC[C@@]3(C)[C@H](CC[C@@H]4[C@@H]3CC[C@]3(C)[C@@H](C5=CC(=O)OC5)CC[C@]43O)C2)CC[C@@H]1O[C@@H]1CC[C@H](O)[C@@H](C)O1 | 12100 | 1000 | 15 | 790 |  |  |  |  |  |  |  | 
C[C@@H]1O[C@@H](O[C@H]2CC[C@@]3(C)[C@H](CC[C@@H]4[C@@H]3CC[C@]3(C)[C@@H](C5=CC(=O)OC5)CC[C@]43O)C2)[C@H](O)[C@H](O)[C@H]1O | 700 | 2000 | 139 | 4.8 |  |  |  |  |  |  |  | 
C[C@@H]1O[C@@H](O[C@@H]2CC[C@H](O[C@H]3CC[C@@]4(C)[C@H](CC[C@@H]5[C@@H]4CC[C@]4(C)[C@@H](C6=CC(=O)OC6)CC[C@]54O)C3)O[C@H]2C)CC[C@H]1O | 1100 | 7000 | 76 | 14.8 |  |  |  |  |  |  |  | 
C[C@@H]1O[C@@H](O[C@@H]2CC[C@H](O[C@@H]3CC[C@H](O[C@H]4CC[C@@]5(C)[C@H](CC[C@@H]6[C@@H]5CC[C@]5(C)[C@@H](C7=CC(=O)OC7)CC[C@]65O)C4)O[C@H]3C)O[C@H]2C)CC[C@H]1O | 2400 | 9000 | 21 | 113 |  |  |  |  |  |  |  | 
C[C@]12CC[C@H](O[C@@H]3O[C@@H](CO)[C@H](O)[C@@H](O)[C@H]3O)C[C@H]1CC[C@@H]1[C@@H]2CC[C@]2(C)[C@@H](C3=CC(=O)OC3)CC[C@]12O | 900 | 1900 | 127 | 7.3 |  |  |  |  |  |  |  | 
C[C@@H]1O[C@@H](O[C@H]2CC[C@@]3(C)[C@H](CC[C@@H]4[C@@H]3CC[C@]3(C)[C@@H](C5=CC(=O)OC5)CC[C@]43O)C2)CC[C@H]1O [RAMNODIGIN] | 700 | 4000 | 174 | 3.8 | 50 |  |  |  |  |  |  | 
C[C@@H]1O[C@@H](O[C@@H]2[C@@H](O)[C@@H](O)[C@H](O[C@H]3CC[C@@]4(C)[C@H](CC[C@@H]5[C@@H]4CC[C@]4(C)[C@@H](C6=CC(=O)OC6)CC[C@]54O)C3)O[C@H]2C)[C@H](O)[C@H](O)[C@H]1O | 1500 | 6000 | 41 | 36.7 |  |  |  |  |  |  |  | 
C[C@@H]1O[C@@H](O[C@H]2C[C@@H](O)[C@]3(CO)[C@H]4[C@H](O)C[C@]5(C)[C@@H](C6=CC(=O)OC6)CC[C@]5(O)[C@@H]4CC[C@]3(O)C2)[C@H](O)[C@H](O)[C@H]1O [OUABAIN] |  |  |  |  |  | Not Active | Active | Not Active |  |  |  | 
C[C@H]1O[C@@H](O[C@H]2[C@@H](O)C[C@H](O[C@H]3[C@@H](O)C[C@H](O[C@H]4CC[C@@]5(C)[C@H](CC[C@@H]6[C@@H]5CC[C@]5(C)[C@@H](C7=CC(=O)OC7)CC[C@]65O)C4)O[C@@H]3C)O[C@@H]2C)C[C@H](O)[C@@H]1O [DIGITOXIN] | 2800 | 6000 | 120 | 23.3 | 50 | Not Active | Active | Not Active | Active | Active | Active | Active
C[C@H]1O[C@H](O[C@H]2CC[C@@]3(C)[C@H](CC[C@@H]4[C@@H]3CC[C@]3(C)[C@@H](C5=CC(=O)OC5)CC[C@]43O)C2)[C@@H](O)[C@@H](O)[C@@H]1O | 2300 | 3700 | 86 | 26.6 |  |  |  |  |  |  |  | 
C[C@H]1O[C@H](O[C@H]2CC[C@@]3(C)[C@H](CC[C@@H]4[C@@H]3CC[C@]3(C)[C@@H](C5=CC(=O)OC5)CC[C@]43O)C2)CC[C@@H]1O[C@@H]1CC[C@H](O[C@@H]2CC[C@H](O)[C@@H](C)O2)[C@@H](C)O1 | 15000 | 19000 | 7 | 2080 |  |  |  |  |  |  |  | 
C[C@H]1O[C@H](O[C@H]2CC[C@@]3(C)[C@H](CC[C@@H]4[C@@H]3CC[C@]3(C)[C@@H](C5=CC(=O)OC5)CC[C@]43O)C2)CC[C@@H]1O | 1100 | 4000 | 29 | 37.5 |  |  |  |  |  |  |  | 
C[C@H]1O[C@H](O[C@H]2[C@H](O)[C@H](O)[C@@H](O[C@H]3[C@H](O)[C@H](O)[C@@H](O[C@H]4CC[C@@]5(C)[C@H](CC[C@@H]6[C@@H]5CC[C@]5(C)[C@@H](C7=CC(=O)OC7)CC[C@]65O)C4)O[C@@H]3C)O[C@@H]2C)[C@@H](O)[C@@H](O)[C@@H]1O | 10000 | 16000 | 31 | 320 |  |  |  |  |  |  |  | 
